Here are results for one compound from the M2OR odorant receptor database.

This experiment deals with T1, OR10J5 (Homo sapiens) (UniProt Q8NHC4).
T1 sequence (whole entry): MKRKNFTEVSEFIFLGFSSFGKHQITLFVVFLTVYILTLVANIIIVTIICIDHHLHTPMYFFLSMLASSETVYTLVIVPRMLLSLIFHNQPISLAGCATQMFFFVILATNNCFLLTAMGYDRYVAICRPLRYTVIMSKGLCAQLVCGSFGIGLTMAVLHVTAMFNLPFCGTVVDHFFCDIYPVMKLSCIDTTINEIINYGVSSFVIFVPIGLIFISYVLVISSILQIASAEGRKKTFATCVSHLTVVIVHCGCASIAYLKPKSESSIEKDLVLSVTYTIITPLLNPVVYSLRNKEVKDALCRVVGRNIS
The conditions noted are these: stereoisomer not certain. An outline of the steps:
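Each entry records the cell line, G-protein, co-transfected protein and tags used. Methods varied with the source, often transient luciferase assays in mammalian cell lines. A receptor–molecule pair is called responsive (active) if the original authors judged its signal statistically different from baseline and non-responsive (inactive) otherwise.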

`CCCCOC=O`: the “odorant receptor agonist call” value is “inactive”.
